Measurements: ChEMBL document CHEMBL4831543, “Design of Transmembrane Mimetic Structural Probes to Trap Different Stages of γ-Secretase-Substrate Interaction” (J Med Chem, 2021)
Activity calls are given as the source filed them. No cut-off for these calls is given here.

What was measured:
[1] = target: T1, Gamma-secretase (Homo sapiens) (UniProt Q96BI3+Q9NZ42+Q8WW43+P49768+Q92542+P49810); assay: Inhibition of HPI-Bpa-Bt labelling of gamma secretase (unknown origin) expressed in HEK293 cells at 10 uM preincubated for 1.5 hrs followed by irradiation for 30 mins by Western blot analysis; type: cell-based; settings: time 2.0 hrs
Method in brief: (§1)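 Purified γ-secretase, 2 nM, preincubated 30 min at 37 °C in assay buffer (50 mM HEPES pH 7.0, 150 mM NaCl, 0.025% DOPC, 0.1% DOPE, 0.25% CHAPSO). Biotinylated photoprobe added at 1 μM, with or without 10 μM competitor, for 1.5 h at 37 °C. UV 350 nm for 30 min on ice, streptavidin pull-down, six washes. Presenilin-1 NTF detected by western blot.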

[2] = target: T1, Gamma-secretase (Homo sapiens); assay: Inhibition of TSA-Bpa-Bt labelling of gamma secretase (unknown origin) expressed in HEK293 cells at 10 uM preincubated for 1.5 hrs followed by irradiation for 30 mins by Western blot analysis; type: cell-based; settings: time 2.0 hrs; method in brief: as §1
[3] = target: T1, Gamma-secretase (Homo sapiens); assay: Competitive inhibition of HPI 2 binding to gamma secretase (unknown origin); type: protein-complex assay
Method in brief: (§2)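 Cross-competition kinetics using the standard activity assay. Purified γ-secretase from suspension HEK293 cells, expressed from a tetracistronic vector, in detergent-lipid buffer (HEPES pH 7.0, DOPC, DOPE, CHAPSO). Varying concentrations of two inhibitors titrated against each other, with C100Flag held at 0.50 μM. Aβ40 measured by sandwich ELISA. Data plotted as reciprocal plots and fit to a two-inhibitor equation.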

Gamma-secretase [4] = assay: Inhibition of gamma secretase (unknown origin) expressed in HEK293 cells assessed as reduction of A-beta40 levels using C100-FLAG as substrate incubated for 2 hrs by sandwich ELISA; type: cell-based, Homo sapiens
Gamma-secretase [5] = assay: Noncompetitive inhibition of gamma secretase (unknown origin) expressed in HEK293 cells assessed as reduction of A-beta40 levels using varying level of C100-FLAG as substrate incubated for 2 hrs by double reciprocal plot analysis; type: cell-based, Homo sapiens
Method in brief: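 1 nM purified γ-secretase from suspension HEK293 cells (tetracistronic pMLINK) in HEPES pH 7.0, NaCl, DOPC, DOPE, 0.25% CHAPSO. Preincubated 30 min at 37 °C, then given inhibitor in DMSO (2% final) with C100Flag at 0–4.5 μM. Reaction run 2 h at 37 °C; Aβ40 read by sandwich ELISA. Ki obtained by fitting to a noncompetitive inhibition equation.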

[6] = target: T1, Gamma-secretase (Homo sapiens); assay: Competitive inhibition of TSA 1 binding to gamma secretase (unknown origin); type: protein-complex assay; method in brief: as §2

Structure (SMILES)	inhibition [1]	inhibition [2]	IC50 (Gamma-secretase [4]) [nM]	further results
COC(=O)[C@@H](NC(=O)[C@H](CC(C)C)NC(=O)N(Cc1ccccc1)C[C@@H](O)[C@H](Cc1ccccc1)NC(=O)[C@@H](NC(=O)OC(C)(C)C)C(C)C)C(C)C	inactive	Active	–	inhibition [3]: inactive
CC[C@H](C)[C@H](NC(=O)[C@@H](NC(=O)[C@@H](NC(=O)C(C)(C)NC(=O)CNC(=O)[C@@H](NC(=O)OC(C)(C)C)C(C)C)C(C)C)C(C)C)C(=O)NC(C)(C)C(=O)N[C@H](C(=O)N[C@H](C(=O)NC(C)(C)C(=O)NCCCCCCCCCCCC(=O)N[C@H](C(=O)N[C@@H](Cc1ccccc1)[C@H](O)CN(Cc1ccccc1)C(=O)N[C@@H](CC(C)C)C(=O)N[C@H](C(N)=O)C(C)C)C(C)C)C(C)C)[C@@H](C)O	–	–	0.87	–
CC[C@H](C)[C@H](NC(=O)[C@@H](NC(=O)[C@@H](NC(=O)C(C)(C)NC(=O)CNC(=O)[C@@H](NC(=O)OC(C)(C)C)C(C)C)C(C)C)C(C)C)C(=O)NC(C)(C)C(=O)N[C@H](C(=O)N[C@H](C(=O)NC(C)(C)C(=O)NCCCCCCCCCCC(=O)N[C@H](C(=O)N[C@@H](Cc1ccccc1)[C@H](O)CN(Cc1ccccc1)C(=O)N[C@@H](CC(C)C)C(=O)N[C@H](C(N)=O)C(C)C)C(C)C)C(C)C)[C@@H](C)O	–	–	0.7	Ki (Gamma-secretase [5]): 0.65 nM
CC[C@H](C)[C@H](NC(=O)[C@@H](NC(=O)[C@@H](NC(=O)C(C)(C)NC(=O)CNC(=O)[C@@H](NC(=O)OC(C)(C)C)C(C)C)C(C)C)C(C)C)C(=O)NC(C)(C)C(=O)N[C@H](C(=O)N[C@H](C(=O)NC(C)(C)C(=O)NCCCCCCCCC(=O)N[C@H](C(=O)N[C@@H](Cc1ccccc1)[C@H](O)CN(Cc1ccccc1)C(=O)N[C@@H](CC(C)C)C(=O)N[C@H](C(N)=O)C(C)C)C(C)C)C(C)C)[C@@H](C)O	–	–	1.1	–
CC[C@H](C)[C@H](NC(=O)[C@@H](NC(=O)[C@@H](NC(=O)C(C)(C)NC(=O)CNC(=O)[C@@H](NC(=O)OC(C)(C)C)C(C)C)C(C)C)C(C)C)C(=O)NC(C)(C)C(=O)N[C@@H](Cc1ccccc1)C(=O)N[C@H](C(=O)NC(C)(C)C(=O)NCC(=O)NCC(=O)NCC(=O)N[C@H](C(=O)N[C@@H](Cc1ccccc1)[C@H](O)CN(Cc1ccccc1)C(=O)N[C@@H](CC(C)C)C(=O)N[C@H](C(N)=O)C(C)C)C(C)C)C(C)C	Active	Active	–	–
CC[C@H](C)[C@H](NC(=O)[C@@H](NC(=O)[C@@H](NC(=O)C(C)(C)NC(=O)CNC(=O)[C@@H](NC(=O)OC(C)(C)C)C(C)C)C(C)C)C(C)C)C(=O)NC(C)(C)C(=O)N[C@H](C(=O)N[C@H](C(=O)NC(C)(C)C(=O)NCCCCCCC(=O)N[C@H](C(=O)N[C@@H](Cc1ccccc1)[C@H](O)CN(Cc1ccccc1)C(=O)N[C@@H](CC(C)C)C(=O)N[C@H](C(N)=O)C(C)C)C(C)C)C(C)C)[C@@H](C)O	–	–	1.5	–
CC[C@H](C)[C@@H](NC(=O)[C@H](NC(=O)[C@H](NC(=O)C(C)(C)NC(=O)CNC(=O)[C@H](NC(=O)OC(C)(C)C)C(C)C)C(C)C)C(C)C)C(=O)NC(C)(C)C(=O)N[C@@H](C(=O)N[C@@H](C(=O)NC(C)(C)C(=O)NCCCCCCCCCCC(=O)N[C@H](C(=O)N[C@@H](Cc1ccccc1)[C@H](O)CN(Cc1ccccc1)C(=O)N[C@@H](CC(C)C)C(=O)N[C@H](C(N)=O)C(C)C)C(C)C)C(C)C)[C@@H](C)O	Active	Active	–	inhibition [3]: Active; inhibition [6]: Active
CC[C@H](C)C(NC(=O)[C@@H](NC(=O)C(C)(C)NC(=O)[C@@H](NC(=O)[C@H](Cc1ccccc1)NC(=O)C(C)(C)NC(=O)[C@@H](NC(=O)[C@@H](NC(=O)[C@@H](NC(=O)C(C)(C)NC(=O)CNC(=O)[C@@H](NC(=O)OC(C)(C)C)C(C)C)C(C)C)C(C)C)[C@@H](C)CC)C(C)C)C(C)C)C(=O)N[C@H](C(=O)N[C@H](C(=O)N[C@@H](Cc1ccccc1)[C@H](O)CN(Cc1ccccc1)C(=O)N[C@@H](CC(C)C)C(=O)N[C@H](C(N)=O)C(C)C)C(C)C)C(C)C (some centres not stated)	–	–	58.9	–

Second part, led by results:

inhibition [1]	inhibition [2]	IC50 (Gamma-secretase [4]) [nM]	Structure (SMILES)	further results
–	–	6	CC[C@H](C)[C@H](NC(=O)[C@@H](NC(=O)[C@@H](NC(=O)C(C)(C)NC(=O)CNC(=O)[C@@H](NC(=O)OC(C)(C)C)C(C)C)C(C)C)C(C)C)C(=O)NC(C)(C)C(=O)N[C@H](C(=O)N[C@H](C(=O)NC(C)(C)C(=O)NCCC(=O)N[C@H](C(=O)N[C@@H](Cc1ccccc1)[C@H](O)CN(Cc1ccccc1)C(=O)N[C@@H](CC(C)C)C(=O)N[C@H](C(N)=O)C(C)C)C(C)C)C(C)C)[C@@H](C)O	–
–	–	3.2	CC[C@H](C)[C@H](NC(=O)[C@@H](NC(=O)[C@@H](NC(=O)C(C)(C)NC(=O)CNC(=O)[C@@H](NC(=O)OC(C)(C)C)C(C)C)C(C)C)C(C)C)C(=O)NC(C)(C)C(=O)N[C@H](C(=O)N[C@H](C(=O)NC(C)(C)C(=O)NCCCCC(=O)N[C@H](C(=O)N[C@@H](Cc1ccccc1)[C@H](O)CN(Cc1ccccc1)C(=O)N[C@@H](CC(C)C)C(=O)N[C@H](C(N)=O)C(C)C)C(C)C)C(C)C)[C@@H](C)O	–
Active	inactive	–	CC[C@H](C)[C@H](NC(=O)[C@@H](NC(=O)[C@@H](NC(=O)C(C)(C)NC(=O)CNC(=O)[C@@H](NC(=O)OC(C)(C)C)C(C)C)C(C)C)C(C)C)C(=O)NC(C)(C)C(=O)N[C@@H](Cc1ccccc1)C(=O)N[C@H](C(=O)NC(C)(C)C(=O)OC)C(C)C	inhibition [6]: inactive
–	–	34.8	CC[C@H](C)[C@H](NC(=O)[C@@H](NC(=O)[C@@H](NC(=O)C(C)(C)NC(=O)CNC(=O)[C@@H](NC(=O)OC(C)(C)C)C(C)C)C(C)C)C(C)C)C(=O)NC(C)(C)C(=O)N[C@H](C(=O)N[C@H](C(=O)NC(C)(C)C(=O)OC)C(C)C)[C@@H](C)O	–
–	–	7.5	CC[C@H](C)[C@H](NC(=O)[C@@H](NC(=O)[C@@H](NC(=O)C(C)(C)NC(=O)CNC(=O)[C@@H](NC(=O)OC(C)(C)C)C(C)C)C(C)C)C(C)C)C(=O)NC(C)(C)C(=O)N[C@H](C(=O)N[C@H](C(=O)NC(C)(C)C(=O)N[C@H](C(=O)N[C@@H](Cc1ccccc1)[C@H](O)CN(Cc1ccccc1)C(=O)N[C@@H](CC(C)C)C(=O)N[C@H](C(N)=O)C(C)C)C(C)C)C(C)C)[C@@H](C)O	–
